# According to ChEMBL document CHEMBL4699426, “A practical synthesis of amino limonin/deoxylimonin derivatives as effective mitigators against inflammation and nociception” (2020):
# Assays:
# [1] = tested on: Mus musculus; test: Antiinflammatory activity in ICR mouse model of carrageenan-induced paw edema assessed as paw edema inhibition rate at 100 mg/kg, po pretreated with compound followed by carrageenan challenge and measured after 4 hrs post-treatment by dial thickness gage; format: functional
# In short: (§1)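 ICR male mice, 8 per group, randomized, acclimated at least one week, 12 h light/dark, 22 ± 1 °C. Dosed intragastrically at 25, 50 or 100 mg/kg; indomethacin 22 mg/kg i.g. as reference; olive oil as vehicle. 30 min later, 1% fresh carrageenan in saline injected subplantar into right hind paw. Paw thickness read by dial gauge before injection and at 1, 2, 3 and 4 h; percent increase over pre-injection value.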
# [2] = tested on: Mus musculus; test: Antiinflammatory activity in mouse model of xylene-induced ear swelling assessed as inhibition of swelling by measuring weight of the ear at 100 mg/kg, ig pretreated for 90 mins followed by xylene challenge and measured after 30 mins relative to control; format: functional; conditions: po, 2 h, time 120 min
# In short: (§2)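 Xylene ear swelling in mice. Test compounds 100 mg/kg i.g., naproxen 150 mg/kg i.g., all suspended in 0.5% CMC-Na; vehicle group got CMC-Na alone. 90 min after dosing, 25 ul xylene applied to both surfaces of right ear; left ear unstimulated. Killed 30 min later; 8 mm punches from both ears weighed; swelling taken against left ear weight.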
# [3] = tested on: Mus musculus; test: Analgesic activity in mouse model of acetic-acid-induced writhing assessed as inhibition of writhing numbers at 70 mg/kg, po pretreated with compound followed by acetic acid challenge and measured after 30 mins relative to control; format: functional; conditions: 0.5 h
# In short: (§3)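 Acetic acid writhing in mice. Oral dosing (70 mg/kg test compounds or limonin; 200 mg/kg aspirin); vehicle controls got 0.5% CMC-Na. 30 min later 0.6% acetic acid, 10 ml/kg i.p. Each animal held in its own box and observed for 15 min; writhing and stretching counted; result as percent change from vehicle writhing controls.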
# [4] = tested on: Mus musculus; test: Antiinflammatory activity in po dosed ICR mouse model of carrageenan-induced paw edema assessed as paw edema inhibition rate pretreated with compound followed by carrageenan challenge and measured after 4 hrs post-treatment by dial thickness gage; format: functional, organism-based; conditions: dose mg/kg 25-100, time 4.0 hrs; in short: as §1
# [5] = tested on: Mus musculus; test: Antiinflammatory activity in ICR mouse model of carrageenan-induced paw edema assessed as paw edema inhibition rate at 50 mg/kg, ig pretreated with compound followed by carrageenan challenge and measured after 4 hrs post-treatment by dial thickness gage; format: functional; conditions: po; in short: as §1
# [6] = tested on: Mus musculus; test: Antiinflammatory activity in ICR mouse model of carrageenan-induced paw edema assessed as paw edema inhibition rate at 25 mg/kg, po pretreated with compound followed by carrageenan challenge and measured after 4 hrs post-treatment by dial thickness gage; format: functional; conditions: 2 h, dose mg/kg 25-100; in short: as §1
# [7] = tested on: Mus musculus; test: Antiinflammatory activity in ICR mouse model of carrageenan-induced paw edema assessed as paw edema inhibition rate at 25 mg/kg, po pretreated with compound followed by carrageenan challenge and measured after 3 hrs post-treatment by dial thickness gage; format: functional; in short: as §1
# [8] = tested on: Mus musculus; test: Antiinflammatory activity in ICR mouse model of carrageenan-induced paw edema assessed as paw edema inhibition rate at 50 mg/kg, po pretreated with compound followed by carrageenan challenge and measured after 3 hrs post-treatment by dial thickness gage; format: functional; in short: as §1
# [9] = tested on: Mus musculus; test: Antiinflammatory activity in ICR mouse model of carrageenan-induced paw edema assessed as paw edema inhibition rate at 100 mg/kg, po pretreated with compound followed by carrageenan challenge and measured after 3 hrs post-treatment by dial thickness gage; format: functional; in short: as §1
# [10] = tested on: Mus musculus; test: Antiinflammatory activity in ICR mouse model of carrageenan-induced paw edema assessed as paw edema inhibition rate at 25 mg/kg, po pretreated with compound followed by carrageenan challenge and measured after 2 hrs post-treatment by dial thickness gage; format: functional; in short: as §1
# [11] = tested on: Mus musculus; test: Antiinflammatory activity in ICR mouse model of carrageenan-induced paw edema assessed as paw edema inhibition rate at 50 mg/kg, po pretreated with compound followed by carrageenan challenge and measured after 2 hrs post-treatment by dial thickness gage; format: functional; in short: as §1
# [12] = tested on: Mus musculus; test: Antiinflammatory activity in ICR mouse model of carrageenan-induced paw edema assessed as paw edema inhibition rate at 100 mg/kg, po pretreated with compound followed by carrageenan challenge and measured after 2 hrs post-treatment by dial thickness gage; format: functional; in short: as §1
# [13] = tested on: Mus musculus; test: Antiinflammatory activity in ICR mouse model of carrageenan-induced paw edema assessed as paw edema inhibition rate at 25 mg/kg, po pretreated with compound followed by carrageenan challenge and measured after 1 hr post-treatment by dial thickness gage; format: functional; in short: as §1
# [14] = tested on: Mus musculus; test: Antiinflammatory activity in ICR mouse model of carrageenan-induced paw edema assessed as paw edema inhibition rate at 50 mg/kg, po pretreated with compound followed by carrageenan challenge and measured after 1 hr post-treatment by dial thickness gage; format: functional; in short: as §1
# [15] = tested on: Mus musculus; test: Antiinflammatory activity in ICR mouse model of carrageenan-induced paw edema assessed as paw edema inhibition rate at 100 mg/kg, po pretreated with compound followed by carrageenan challenge and measured after 1 hr post-treatment by dial thickness gage; format: functional; in short: as §1
# [16] = organism: Mus musculus; test: animal or person; conditions: po, 2 h, read-out: INH
# [17] = tested on: Mus musculus; test: Analgesic activity in mouse model of acetic-acid-induced writhing assessed as inhibition of writhing numbers at 200 mg/kg, po pretreated with compound followed by acetic acid challenge and measured after 30 mins relative to control; format: functional; conditions: 0.5 h; in short: as §3
# [18] = tested on: Mus musculus; test: Antiinflammatory activity in ICR mouse model of carrageenan-induced paw edema assessed as paw edema inhibition rate at 22 mg/kg, po pretreated with compound followed by carrageenan challenge and measured after 4 hrs post-treatment by dial thickness gage; format: functional; in short: as §1
# [19] = tested on: Mus musculus; test: Antiinflammatory activity in ICR mouse model of carrageenan-induced paw edema assessed as paw edema inhibition rate at 22 mg/kg, po pretreated with compound followed by carrageenan challenge and measured after 3 hrs post-treatment by dial thickness gage; format: functional; in short: as §1
# [20] = tested on: Mus musculus; test: Antiinflammatory activity in ICR mouse model of carrageenan-induced paw edema assessed as paw edema inhibition rate at 22 mg/kg, po pretreated with compound followed by carrageenan challenge and measured after 2 hrs post-treatment by dial thickness gage; format: functional; in short: as §1
# [21] = tested on: Mus musculus; test: Antiinflammatory activity in ICR mouse model of carrageenan-induced paw edema assessed as paw edema inhibition rate at 22 mg/kg, po pretreated with compound followed by carrageenan challenge and measured after 1 hr post-treatment by dial thickness gage; format: functional; in short: as §1
# [22] = tested on: Mus musculus; test: Antiinflammatory activity in mouse model of xylene-induced ear swelling assessed as inhibition of swelling by measuring weight of the ear at 100 mg/kg, ig pretreated for 90 mins followed by xylene challenge and measured after 30 mins relative to deoxy-limonin; format: functional; conditions: time 120 min, 2 h; in short: as §2
structure (smiles),measurement,setting,value
COc1ccc(CNCCC2OC(C)(C)[C@@H]3CC(=O)[C@]4(C)[C@H](CC[C@@]5(C)[C@H](c6ccoc6)OC(=O)[C@H]6O[C@]654)C23CO)cc1 (stereo partly drawn),inhibition in vivo at 100 mg/kg,[1],32%
same,inhibition in vivo at 100 mg/kg,[2],27.3%
same,inhibition in vivo at 70 mg/kg,[3],81.5%
same,inhibition,[4],Dose-dependent effect
same,inhibition in vivo at 50 mg/kg,[5],15.6%
same,inhibition in vivo at 25 mg/kg,[6],5.75%
same,inhibition in vivo at 25 mg/kg,[7],9.77%
same,inhibition in vivo at 50 mg/kg,[8],17.5%
same,inhibition in vivo at 100 mg/kg,[9],41.4%
same,inhibition in vivo at 25 mg/kg,[10],24.6%
same,inhibition in vivo at 50 mg/kg,[11],33.3%
same,inhibition in vivo at 100 mg/kg,[12],62%
same,inhibition in vivo at 25 mg/kg,[13],43.4%
same,inhibition in vivo at 50 mg/kg,[14],44.6%
same,inhibition in vivo at 100 mg/kg,[15],54.5%
CC1(C)OC2CCN(Cc3ccc(F)cc3)CC23[C@H]2CC[C@]4(C)C(=CC(=O)O[C@H]4c4ccoc4)[C@]2(C)C(=O)C[C@@H]13 (stereo partly drawn),inhibition in vivo at 100 mg/kg,[2],28%
same,inhibition in vivo at 70 mg/kg,[3],40.3%
COc1ccc2cc([C@H](C)C(=O)O)ccc2c1 [NAPROXEN],inhibition in vivo at 150 mg/kg,[16],25%
CC(=O)Oc1ccccc1C(=O)O [ASPIRIN],inhibition in vivo at 200 mg/kg,[17],51.5%
CC1(C)O[C@H]2CC(=O)OC[C@]23[C@H]2CC[C@@]4(C)[C@H](c5ccoc5)OC(=O)[C@H]5O[C@]54[C@]2(C)C(=O)C[C@@H]13 [LIMONIN],inhibition in vivo at 100 mg/kg,[2],14.4%
same,inhibition in vivo at 70 mg/kg,[3],44.2%
same,inhibition in vivo at 50 mg/kg,[8],26.3%
same,inhibition in vivo at 50 mg/kg,[11],22%
same,inhibition in vivo at 50 mg/kg,[14],57.3%
COc1ccc(CNCCC2OC(C)(C)[C@@H]3CC(=O)[C@@]4(C)C5=CC(=O)O[C@@H](c6ccoc6)[C@]5(C)CC[C@@H]4C23CO)cc1 (stereo partly drawn),inhibition in vivo at 100 mg/kg,[2],24.8%
same,inhibition in vivo at 70 mg/kg,[3],29.7%
COc1ccc(CN2CCC3OC(C)(C)[C@@H]4CC(=O)[C@@]5(C)C6=CC(=O)O[C@@H](c7ccoc7)[C@]6(C)CC[C@@H]5C34C2)cc1 (stereo partly drawn),inhibition in vivo at 100 mg/kg,[2],32.5%
same,inhibition in vivo at 70 mg/kg,[3],40%
CC1(C)OC(CCNCCc2ccc(F)cc2)C2(CO)[C@H]3CC[C@@]4(C)[C@H](c5ccoc5)OC(=O)[C@H]5O[C@]54[C@]3(C)C(=O)C[C@@H]12 (stereo partly drawn),inhibition in vivo at 100 mg/kg,[2],16.1%
same,inhibition in vivo at 70 mg/kg,[3],55.8%
CC1(C)OC(CCNCCc2ccc(F)cc2)C2(CO)[C@H]3CC[C@]4(C)C(=CC(=O)O[C@H]4c4ccoc4)[C@]3(C)C(=O)C[C@@H]12 (stereo partly drawn),inhibition in vivo at 100 mg/kg,[2],30%
same,inhibition in vivo at 70 mg/kg,[3],30.1%
COc1ccc2c(c1)c(CC(=O)O)c(C)n2C(=O)c1ccc(Cl)cc1 [INDOMETHACIN],inhibition in vivo at 22 mg/kg,[18],64.8%
same,inhibition in vivo at 22 mg/kg,[19],64.9%
same,inhibition in vivo at 22 mg/kg,[20],60%
same,inhibition in vivo at 22 mg/kg,[21],47.5%
COc1cccc(CCNCCC2OC(C)(C)[C@@H]3CC(=O)[C@]4(C)[C@H](CC[C@@]5(C)[C@H](c6ccoc6)OC(=O)[C@H]6O[C@]654)C23CO)c1 (stereo partly drawn),inhibition in vivo at 100 mg/kg,[2],17%
same,inhibition in vivo at 70 mg/kg,[3],58.7%
CC1(C)O[C@H]2CC(=O)OC[C@@]23[C@H]1CC(=O)[C@@]1(C)C2=CC(=O)O[C@@H](c4ccoc4)[C@]2(C)CC[C@@H]13,inhibition in vivo at 100 mg/kg,[2],11.2%
same,inhibition in vivo at 70 mg/kg,[3],22.6%
CC1(C)OC(CCNCc2ccc(F)cc2)C2(CO)[C@H]3CC[C@]4(C)C(=CC(=O)O[C@H]4c4ccoc4)[C@]3(C)C(=O)C[C@@H]12 (stereo partly drawn),inhibition in vivo at 100 mg/kg,[2],29.5%
same,inhibition in vivo at 70 mg/kg,[3],37%
CC1(C)OC(CCNCc2ccc(F)cc2)C2(CO)[C@H]3CC[C@@]4(C)[C@H](c5ccoc5)OC(=O)[C@H]5O[C@]54[C@]3(C)C(=O)C[C@@H]12 (stereo partly drawn),inhibition in vivo at 100 mg/kg,[2],27.4%
same,inhibition in vivo at 70 mg/kg,[3],63.8%
COc1ccc(CCNCCC2OC(C)(C)[C@@H]3CC(=O)[C@@]4(C)C5=CC(=O)O[C@@H](c6ccoc6)[C@]5(C)CC[C@@H]4C23CO)cc1OC (stereo partly drawn),inhibition in vivo at 100 mg/kg,[2],37.9%
same,inhibition in vivo at 70 mg/kg,[3],52.6%
COc1ccc(CCNCCC2OC(C)(C)[C@@H]3CC(=O)[C@]4(C)[C@H](CC[C@@]5(C)[C@H](c6ccoc6)OC(=O)[C@H]6O[C@]654)C23CO)cc1OC (stereo partly drawn),inhibition in vivo at 100 mg/kg,[2],26.7%
same,inhibition in vivo at 70 mg/kg,[3],11.2%
COc1cccc(CCNCCC2OC(C)(C)[C@@H]3CC(=O)[C@@]4(C)C5=CC(=O)O[C@@H](c6ccoc6)[C@]5(C)CC[C@@H]4C23CO)c1 (stereo partly drawn),inhibition in vivo at 100 mg/kg,[1],27.5%
same,inhibition in vivo at 100 mg/kg,[2],51.5%
same,fold change (FC),[22],5
same,inhibition in vivo at 70 mg/kg,[3],52.6%
same,inhibition,[4],Dose-dependent effect
same,inhibition in vivo at 25 mg/kg,[6],5.43%
same,inhibition in vivo at 25 mg/kg,[7],12%
same,inhibition in vivo at 50 mg/kg,[8],24.1%
same,inhibition in vivo at 100 mg/kg,[9],35.3%
same,inhibition in vivo at 25 mg/kg,[10],17.6%
same,inhibition in vivo at 50 mg/kg,[11],27.3%
same,inhibition in vivo at 100 mg/kg,[12],65.3%
same,inhibition in vivo at 25 mg/kg,[13],51.5%
same,inhibition in vivo at 50 mg/kg,[14],55.6%
same,inhibition in vivo at 100 mg/kg,[15],59.8%
